# From paper PMC5933005 (Dalton Transactions (Cambridge, England : 2003), 2018)
# Read-outs that look alike come from different tables or passages of the source.
# Legend:
# [1] = Biotransformation / kinetic inertness in whole human blood by RP-ICP-MS; format: in vitro ADME; conditions: 37 °C; for stability of parent compound in whole human blood: 24 h incubation; for platinum(II) metabolites detected in whole human blood: after 24 h incubation
# In short: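 Fresh human blood spiked with test compound was extracted in one of two ways: ice-cold acetonitrile with vortexing, sonication and centrifugation, or 0.1% formic acid, dry-ice freeze/sonication thaw, then 25% TCA precipitation. Supernatants were 0.45 μm filtered, diluted 1:5 in 50 mM ammonium formate (pH 6.0) and held at 4 °C. Species were separated by C18 RP-ICP-MS in triplicate, with a platinum(IV) reference QC for normalisation. Half-life came from a first-order fit.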
# [2] = whole human blood in vitro; cited from earlier work
# [3] = 15 min after oral administration; cited from earlier work
# [4] = system: SW480 (colon carcinoma) cells; conditions: 2 h exposure; cited from earlier work
# [5] = system: murine colon cancer model CT-26; conditions: i.p. and p.o. administration; cited from earlier work
# [6] = format: in vitro ADME, human; conditions: for proportion of platinum found in blood cells: after 2 h, ~10 μM in whole human blood, 37 °C
# In short: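 Fresh heparinised human whole blood was spiked from a 1 mM aqueous stock to a final ~10 μM and incubated at 37 °C for 0, 0.5, 1, 2 and 24 h. It was centrifuged for 10 min at 2000 rcf in a 4 °C rotor. Plasma and cell fractions were microwave-digested in 25% nitric acid at 200 °C, and Pt was measured by ICP-MS. Values were normalised to haematocrit (47%) and fraction density, and the rate constant came from an exponential fit.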
# [7] = system: leukemia L1210 mouse model; conditions: cited from earlier work
# [8] = kinetic model, exponential kinetics, whole human blood
compound,measurement,setting,value
"CC(=O)[O][Pt]1([NH2])([NH2])([O]C(C)=O)[O]C(=O)C2(CCC2)C(=O)[O]1 [Complex 3, (OC-6-33)-diacetatodiammine(1,1-cyclobutanedicarboxylato)-platinum(IV)]",stability of parent compound in whole human blood,"[1]; 10 μM, RP-ICP-MS",remain stable over 24 hours
CC(=O)[O][Pt]([NH2])([Cl])([Cl])([NH]C1CCCCC1)[O]C(C)=O [satraplatin],half-life for the disappearance of the parent compound,[2],6.3 min
same,detection of parent compound in patient's plasma ultrafiltrate,[3],could not be detected any more
same,number of platinum-containing species in patient's plasma ultrafiltrate,[3],seven
"CC[NH][Pt]([Cl])([Cl])([NH]CC)([O]C(=O)CCC(=O)OCC)[O]C(=O)CCC(=O)OCC [Complex 4, (OC-6-33)-dichloridobis((4-ethoxy)-4-oxobutanoato)bis(ethylamine)platinum(IV)]",platinum accumulation in SW480 cells,[4],high platinum accumulation
same,anticancer activity in CT-26 model,[5],showed anticancer activity
same,stability of parent compound in whole human blood,"[1]; 10 μM, RP-ICP-MS",could not be detected any more after 24 hours
same,platinum(II) metabolites detected in whole human blood,"[1]; 10 μM, RP-ICP-MS",no notable amounts of hydrophilic platinum(II)-metabolites were detected
same,half-life in blood,"[1]; first-order kinetic model, whole human blood",45.4 ± 3.3 min
same,proportion of platinum found in blood cells,[6],around 60%
same,proportion of platinum found in blood cells,[6]; listed as Compound 4,60%
same,drug-related platinum inside blood cells in equilibrium,[6]; [8],59.7 ± 0.9%
same,first-order rate constant of accumulation in blood cells,[6]; [8],1.2 ± 0.1 h⁻¹
same,proportion of platinum in red blood cells,"[6]; time point 0, ~10 μM in whole human blood",30%
same,efficacy in L1210 model,[7],efficacy
"O=C1[O][Pt]2([OH])([OH])([NH]C3CCCCC3[NH]2)[O]C1=O [Complex 1, (OC-6-33)-dihydroxido(1R,2R-diaminocyclohexane)oxalatoplatinum(IV)]",stability of parent compound in whole human blood,"[1]; 10 μM, RP-ICP-MS",remain stable over 24 hours
"(OC-6-33)-diacetato(1R,2R-diaminocyclohexane)oxalatoplatinum(IV) [Complex 2]",platinum(II) metabolites detected in whole human blood,"[1]; 10 μM, RP-ICP-MS",a significant amount of oxaliplatin could be detected
same,species observed in whole human blood,"[1]; over 6 hours incubation, 10 μM, RP-ICP-MS",only the intact complex was observed
